Activity calls are given as the source filed them. Unless noted, no cut-off for these calls is given here.
Columns and labels:
U-937 [1] = experiment: Cell cycle arrest in human U937 cells assessed as accumulation at G2 phase at 25 uM after 30 hrs; format: functional, cell-based
Procedure, shortened: (§1)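 U937 cells in RPMI with 10% fetal calf serum, HEPES and glutamine, kept at 200000 cells/mL; treated at 25 µM for 30 h, then the distribution across cell cycle phases was analysed.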

U-937 [2] = experiment: Induction of apoptosis in human U937 cells at 25 uM after 30 hrs; format: functional
Procedure, shortened: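 Apoptosis read as caspase 3 activation by FACS, in U937 cells (RPMI, 10% fetal calf serum, 200000 cells/mL) exposed to 25 µM for 30 h.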

U-937 [3] = experiment: Induction of granulocytic differentiation in human U937 cells assessed as CD11c expression at 5 uM after 30 hrs; format: functional
Procedure, shortened: (§2)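 U937 cells treated for 30 h, then stained with PE-conjugated CD11c (PE mouse IgG1 as control) for 30 min at 4 °C in the dark and resuspended in PBS with PI (0.25 µg/mL). Read-out is percent CD11c-positive/PI-negative cells, with dead PI-positive cells excluded. Coloured compounds limited the top dose to 5 µM or lower.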

RmtA = RmtA (Emericella nidulans, UniProt Q5VLE3); experiment: Inhibition of Aspergillus nidulans RmtA
Sequence of RmtA (Q5VLE3 whole entry, the tested form may be a part): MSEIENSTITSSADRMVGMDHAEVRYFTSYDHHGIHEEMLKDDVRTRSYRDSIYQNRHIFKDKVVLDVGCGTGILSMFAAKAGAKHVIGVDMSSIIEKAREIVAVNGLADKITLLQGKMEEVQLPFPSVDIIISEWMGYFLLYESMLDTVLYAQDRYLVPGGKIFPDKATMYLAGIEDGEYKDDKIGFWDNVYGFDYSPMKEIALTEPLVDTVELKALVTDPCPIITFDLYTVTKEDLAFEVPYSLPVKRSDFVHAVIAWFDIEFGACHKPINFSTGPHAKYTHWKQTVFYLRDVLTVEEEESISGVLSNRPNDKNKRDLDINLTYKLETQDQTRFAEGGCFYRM
Procedure, shortened: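 Enzyme was GST-RmtA fusion expressed in E. coli BL21 and glutathione-affinity purified (500 ng), preincubated with compound for 15 min at room temperature. Then 20 µg chicken erythrocyte core histones and 0.55 µCi [3H]AdoMet were added, 30 min at 30 °C. Stopped with 25% TCA, filtered, counted by liquid scintillation.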

[4] = target: Protein arginine N-methyltransferase 1 (Homo sapiens) (UniProt Q99873); experiment: Inhibition of human recombinant PRMT1 assessed as histone H4 methylation at 50 uM
Sequence of Protein arginine N-methyltransferase 1 (Homo sapiens) (Q99873 whole entry, looked up): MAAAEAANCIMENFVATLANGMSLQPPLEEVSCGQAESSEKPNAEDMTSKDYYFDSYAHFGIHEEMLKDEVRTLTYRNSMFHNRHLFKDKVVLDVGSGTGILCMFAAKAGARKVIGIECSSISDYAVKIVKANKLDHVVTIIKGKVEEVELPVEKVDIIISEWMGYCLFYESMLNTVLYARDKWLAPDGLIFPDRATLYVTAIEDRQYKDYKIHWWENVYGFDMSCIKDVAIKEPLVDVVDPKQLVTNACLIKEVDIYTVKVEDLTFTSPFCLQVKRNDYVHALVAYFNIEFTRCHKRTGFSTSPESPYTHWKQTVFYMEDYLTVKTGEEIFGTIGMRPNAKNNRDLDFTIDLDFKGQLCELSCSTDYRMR

[5] = target: Protein arginine N-methyltransferase 1 (Homo sapiens) (UniProt Q99873); experiment: Inhibition of human recombinant PRMT1 assessed as nuclear ribonucleoprotein Npl3p methylation at 100 uM
Procedure, shortened: (§3)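 Recombinant enzymes (0.2 µg) with substrate (0.5 µg: Npl3p for PRMT1, PABP1 for CARM1, histone H3 for SET7), 0.5 µM [3H]AdoMet and 100 µM compound in PBS pH 7.4 with 3.3% v/v DMSO, 90 min at 30 °C. Products separated by 10% SDS-PAGE, transferred to PVDF, detected by fluorography on film overnight.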

[6] = target: T1, Histone-arginine methyltransferase CARM1 (Homo sapiens) (UniProt Q86X55); experiment: Inhibition of human recombinant CARM1 assessed as poly(A) binding protein 1 methylation at 100 uM; procedure, shortened: as §3
T1 sequence (whole entry): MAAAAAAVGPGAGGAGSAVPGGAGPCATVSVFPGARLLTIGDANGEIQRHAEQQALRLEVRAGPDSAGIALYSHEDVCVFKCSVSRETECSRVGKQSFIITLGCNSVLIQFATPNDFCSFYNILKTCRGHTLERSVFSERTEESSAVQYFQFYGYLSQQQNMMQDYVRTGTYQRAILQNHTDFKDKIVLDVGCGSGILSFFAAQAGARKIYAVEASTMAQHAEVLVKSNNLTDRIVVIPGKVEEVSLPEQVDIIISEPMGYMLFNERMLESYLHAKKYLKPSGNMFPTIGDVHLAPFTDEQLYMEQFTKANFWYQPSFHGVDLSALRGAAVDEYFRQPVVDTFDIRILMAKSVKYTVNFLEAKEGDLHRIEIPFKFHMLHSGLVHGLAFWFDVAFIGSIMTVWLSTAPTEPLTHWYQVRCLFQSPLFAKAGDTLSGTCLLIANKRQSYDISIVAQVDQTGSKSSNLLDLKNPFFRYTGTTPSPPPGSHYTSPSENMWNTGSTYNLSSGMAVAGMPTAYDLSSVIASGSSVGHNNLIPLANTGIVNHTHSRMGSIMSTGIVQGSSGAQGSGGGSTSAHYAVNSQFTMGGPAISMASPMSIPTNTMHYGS

[7] = target: T2, Histone-lysine N-methyltransferase SETD7 (Homo sapiens) (UniProt Q8WTS6); experiment: Inhibition of human recombinant SET7 assessed as histone H3 protein methylation at 100 uM; procedure, shortened: as §3
T2 sequence (whole entry): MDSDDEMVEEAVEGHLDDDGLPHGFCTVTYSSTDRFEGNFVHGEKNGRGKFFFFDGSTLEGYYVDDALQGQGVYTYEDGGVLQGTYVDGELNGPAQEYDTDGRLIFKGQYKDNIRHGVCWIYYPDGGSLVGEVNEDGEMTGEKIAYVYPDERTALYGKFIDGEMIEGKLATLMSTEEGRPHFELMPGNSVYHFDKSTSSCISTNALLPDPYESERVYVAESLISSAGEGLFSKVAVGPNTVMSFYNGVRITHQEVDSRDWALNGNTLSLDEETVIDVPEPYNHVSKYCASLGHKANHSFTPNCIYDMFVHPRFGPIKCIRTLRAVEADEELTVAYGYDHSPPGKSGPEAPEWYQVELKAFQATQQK

U-937 [8] = experiment: Inhibition of histone H3K4 methylation in human U937 cells at 50 uM after 24 hrs; format: functional, cell-based
Procedure, shortened: (§4)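 U937 cells treated at 50 µM for 24 h. Histones extracted with Triton buffer, then 0.2 M HCl overnight at 4 °C. 3–10 µg run on 15% SDS-PAGE and immunoblotted with anti-monomethyl-H3K4, monomethyl-H4R3 or dimethyl-H3R17 (1:500, overnight 4 °C), ECL detection. Loading controls: total H4 (H3K4), Ponceau Red (Arg marks).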

U-937 [9] = experiment: Inhibition of histone H4R3 methylation in human U937 cells at 50 uM after 24 hrs; format: functional, cell-based; procedure, shortened: as §4
U-937 [10] = experiment: Inhibition of histone H3R17 methylation in human U937 cells at 50 uM after 24 hrs; format: functional, cell-based; procedure, shortened: as §4
U-937 [11] = experiment: Inhibition of human p300/CBP in U937 cells at 50 uM assessed as histone H3 acetylation; format: cell-based
Procedure, shortened: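 Source was U937 nuclear extract (10 µg per assay) as p300/CBP HAT, with histone H3 substrate and compound at 50 µM or DMSO control for 90 min. Acetyl-H3 detected by indirect ELISA, quantified against acetylated H3 peptide standard curves, […].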

[12] = target: T3, NAD-dependent protein deacetylase sirtuin-1 (Homo sapiens) (UniProt Q96EB6); experiment: Inhibition of human SIRT1 at 25 uM
T3 sequence (whole entry): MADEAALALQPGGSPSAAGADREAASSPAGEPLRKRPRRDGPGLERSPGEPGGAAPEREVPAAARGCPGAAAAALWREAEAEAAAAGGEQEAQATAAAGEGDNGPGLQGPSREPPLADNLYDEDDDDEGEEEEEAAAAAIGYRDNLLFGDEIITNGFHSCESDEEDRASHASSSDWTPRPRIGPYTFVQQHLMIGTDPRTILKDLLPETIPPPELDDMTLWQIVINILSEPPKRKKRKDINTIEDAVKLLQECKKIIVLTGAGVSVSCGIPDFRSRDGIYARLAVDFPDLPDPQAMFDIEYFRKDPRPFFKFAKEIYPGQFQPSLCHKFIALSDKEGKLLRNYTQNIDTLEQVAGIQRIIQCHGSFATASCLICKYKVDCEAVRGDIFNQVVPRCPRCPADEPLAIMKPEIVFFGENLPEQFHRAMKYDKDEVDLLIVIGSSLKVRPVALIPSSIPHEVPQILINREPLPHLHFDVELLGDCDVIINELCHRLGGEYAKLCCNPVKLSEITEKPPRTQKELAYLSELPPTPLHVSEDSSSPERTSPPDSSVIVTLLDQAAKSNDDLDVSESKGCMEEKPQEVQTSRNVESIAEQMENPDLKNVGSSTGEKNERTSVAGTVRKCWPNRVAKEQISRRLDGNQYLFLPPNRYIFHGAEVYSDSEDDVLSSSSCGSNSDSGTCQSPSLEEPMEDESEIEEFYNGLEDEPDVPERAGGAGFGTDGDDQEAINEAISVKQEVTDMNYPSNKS
Procedure, shortened: (§5)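 Fluorescent two-stage assay. SIRT1 (1 U/well) or SIRT2 (5 U/well) with Fluor de Lys-SIRT1/2 substrate, NAD+ and compound at 25 µM, 37 °C for 2 h. Developer II containing nicotinamide then stopped the reaction and generated signal, read at ex 360/em 460 nm.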

[13] = target: T4, NAD-dependent protein deacetylase sirtuin-2 (Homo sapiens) (UniProt Q8IXJ6); experiment: Inhibition of human SIRT2 at 25 uM; procedure, shortened: as §5
T4 sequence (whole entry): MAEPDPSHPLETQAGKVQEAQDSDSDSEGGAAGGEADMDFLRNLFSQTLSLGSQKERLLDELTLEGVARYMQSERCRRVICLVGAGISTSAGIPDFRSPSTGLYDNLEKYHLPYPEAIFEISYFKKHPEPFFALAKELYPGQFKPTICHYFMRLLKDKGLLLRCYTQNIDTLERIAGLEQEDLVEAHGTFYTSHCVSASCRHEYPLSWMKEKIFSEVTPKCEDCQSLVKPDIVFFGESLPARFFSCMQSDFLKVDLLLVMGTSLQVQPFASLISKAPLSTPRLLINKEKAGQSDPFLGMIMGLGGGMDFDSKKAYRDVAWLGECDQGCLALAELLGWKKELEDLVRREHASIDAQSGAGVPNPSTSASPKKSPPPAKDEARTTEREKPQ

U-937 [14] = experiment: Cell cycle arrest in human U937 cells assessed as accumulation at S phase at 25 uM after 30 hrs; format: functional, cell-based; procedure, shortened: as §1
U-937 [15] = experiment: Induction of cell cycle arrest in human U937 cells at 25 uM after 30 hrs; format: functional, cell-based; procedure, shortened: as §1
U-937 [16] = experiment: Induction of granulocytic differentiation in human U937 cells assessed as CD11c expression at 1 uM after 30 hrs; format: functional; procedure, shortened: as §2
U-937 [17] = experiment: Induction of granulocytic differentiation in human U937 cells assessed as CD11c expression at 0.5 uM after 30 hrs; format: functional; procedure, shortened: as §2

Compound | Activity (U-937 [1]) | Activity (U-937 [2]) | Activity (U-937 [3]) | IC50 (RmtA) | inhibition [4] | Activity [5] | Activity [6] | Activity [7] | Activity (U-937 [8]) | Activity (U-937 [9]) | Activity (U-937 [10]) | inhibition (U-937 [11]) | inhibition [12] | inhibition [13] | Activity (U-937 [14]) | Activity (U-937 [15]) | Activity (U-937 [16]) | Activity (U-937 [17])
CN1C/C(=C\c2cc(Br)c(O)c(Br)c2)C(=O)/C(=C/c2cc(Br)c(O)c(Br)c2)C1 | Active | 1% | 53.2% | 39 µM | 73% | Active | Active | Active | Active | Active | Active | 87% | 63% | 64% | – | – | – | –
O=C1/C(=C/c2cc(Br)c(O)c(Br)c2)CCC/C1=C\c1cc(Br)c(O)c(Br)c1 | – | 2% | 70.9% | 14 µM | 44% | Active | Active | Active | Active | Active | Active | 96% | 50% | 56% | Active | – | – | –
O=C1OC2(c3ccccc31)c1cc(Br)c(O)c(Br)c1Oc1c2cc(Br)c(O)c1Br [EOSIN] | – | 0.5% | – | 18 µM | 96% | Active | Active | Active | – | Active | Active | 20% | 33% | 31% | – | inactive | 5.7% | –
O=C(/C=C/c1cc(Br)c(O)c(Br)c1)/C=C/c1cc(Br)c(O)c(Br)c1 | Active | 1.1% | 95.2% | 69 µM | 76% | – | Active | Active | Active | Active | Active | 100% | 61% | 100% | – | – | – | 77%
O=C(/C=C/c1ccc(O)c(Br)c1)/C=C/c1cc(Br)c(O)c(Br)c1 | – | 1% | 68.1% | 40 µM | 17% | Active | Active | Active | inactive | Active | Active | 62% | 60% | 65% | Active | – | – | –
O=C(/C=C/c1cc(Br)c(O)c(Br)c1)CC(=O)/C=C/c1cc(Br)c(O)c(Br)c1 | – | 10.5% | 33% | 48 µM | 70% | Active | Active | Active | – | Active | Active | 58% | 52% | 61% | Active | – | – | –

Source: ChEMBL document CHEMBL1144710, “epigenetic multiple ligands: mixed histone/protein methyltransferase, acetyltransferase, and class III deacetylase (sirtuin) inhibitors” (J Med Chem, 2008)
